Results published in ChEMBL document CHEMBL1148788 (J Med Chem, 2007).
“And” between values parts separate entries of the source, which are not always exact repeats. Identical values can stand only once. The source made the active and inactive calls. The calls are words filed in the database; no cut-off is given here.

Experiments:
[1] = target: T1, Neuronal acetylcholine receptor subunit alpha-7 (Homo sapiens, UniProt P36544); test: Antagonist activity at human alpha-7 nAChR in tsA201 cells coexpressed with Ric3 by FMP assay; type: functional, cell-based
Target sequence in this assay (P36544 whole entry): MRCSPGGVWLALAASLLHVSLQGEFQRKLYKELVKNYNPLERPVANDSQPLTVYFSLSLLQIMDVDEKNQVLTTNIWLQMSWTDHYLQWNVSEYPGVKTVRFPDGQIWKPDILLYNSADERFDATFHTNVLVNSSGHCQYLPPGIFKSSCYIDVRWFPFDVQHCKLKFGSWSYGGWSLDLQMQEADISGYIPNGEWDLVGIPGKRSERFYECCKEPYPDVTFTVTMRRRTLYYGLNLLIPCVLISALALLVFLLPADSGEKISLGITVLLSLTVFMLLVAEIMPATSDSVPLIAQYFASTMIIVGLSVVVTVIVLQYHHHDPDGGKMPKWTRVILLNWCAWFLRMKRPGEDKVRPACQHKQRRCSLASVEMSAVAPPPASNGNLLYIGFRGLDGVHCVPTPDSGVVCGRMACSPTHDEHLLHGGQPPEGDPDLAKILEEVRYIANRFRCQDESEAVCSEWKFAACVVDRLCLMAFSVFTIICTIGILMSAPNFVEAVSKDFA

[2] = target: T2, 5-hydroxytryptamine receptor 3A (Homo sapiens, UniProt P46098); test: Antagonist activity at human 5HT3A receptor expressed in HEK293 cells by FMP assay; type: functional, cell-based; conditions: read-out: IC50
T2 sequence (P46098 whole entry): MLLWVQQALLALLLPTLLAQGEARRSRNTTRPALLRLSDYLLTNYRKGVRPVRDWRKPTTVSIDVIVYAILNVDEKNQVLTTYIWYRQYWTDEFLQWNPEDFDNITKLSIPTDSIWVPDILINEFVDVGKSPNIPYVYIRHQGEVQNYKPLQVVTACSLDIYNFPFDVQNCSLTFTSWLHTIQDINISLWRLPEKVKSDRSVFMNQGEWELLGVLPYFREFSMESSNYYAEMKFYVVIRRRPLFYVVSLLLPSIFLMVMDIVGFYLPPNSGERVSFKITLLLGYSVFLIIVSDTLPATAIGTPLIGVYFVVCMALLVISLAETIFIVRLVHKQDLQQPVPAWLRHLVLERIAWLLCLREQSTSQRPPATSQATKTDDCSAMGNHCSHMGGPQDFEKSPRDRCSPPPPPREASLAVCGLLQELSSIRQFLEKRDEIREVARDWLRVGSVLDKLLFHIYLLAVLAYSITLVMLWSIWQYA

[3] = cells; type: functional, cell-based; conditions: Homo sapiens, HEK293
[4] = test system: tsA201; test: Displacement of [3H]methyllycaconitine from chimeric alpha-7nAChR Y188A mutant/5-HT3A receptor in tsA201 cells; type: cell-based; conditions: Homo sapiens
Method in brief: (§1)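 tsA-201 cells transiently transfected with 4 µg WT or mutant α7/5-HT3A chimera and assayed 2 days later. Membranes washed twice at 50000g in 50 mM Tris-HCl pH 7.2. Incubated with 0.5 nM [3H]MLA and compound for 2.5 h at room temperature with shaking; nonspecific binding with 5 mM (S)-nicotine. PEI-soaked GF/C filtration, scintillation counting. Ki derived; duplicate, 3–7 experiments.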

[5] = target: T1, Neuronal acetylcholine receptor subunit alpha-7; test: Displacement of [3H]methyllycaconitine from alpha7 nAChR in tsA201 cells co-expressed with Ric3; type: cell-based
Target sequence in this assay (P36544 whole entry): as the sequence (P36544 whole entry) above

[6] = Antagonist activity at human alpha-7 nAChR Y188A mutant coexpressed with human Ric3 in tsA201 cells by FMP assay; type: functional, cell-based
[7] = test system: tsA201; test: Displacement of [3H]methyllycaconitine from chimeric alpha-7nAChR W149Y mutant/5HT3A receptor W149Y mutant in tsA201 cells; type: cell-based; conditions: Homo sapiens; method in brief: as §1
[8] = Antagonist activity at human alpha-7 nAChR Y195A mutant coexpressed with human Ric3 in tsA201 cells by FMP assay; type: functional, cell-based
[9] = target: Neuronal acetylcholine receptor; alpha4/beta2 (Rattus norvegicus, UniProt P09483+P12390); test: Displacement of [3H]epibatidine from rat recombinant alpha-4-beta-2 nAChR in HEK293 cell line; type: cell-based
Sequence of Neuronal acetylcholine receptor; alpha4/beta2 (P09483 whole entry): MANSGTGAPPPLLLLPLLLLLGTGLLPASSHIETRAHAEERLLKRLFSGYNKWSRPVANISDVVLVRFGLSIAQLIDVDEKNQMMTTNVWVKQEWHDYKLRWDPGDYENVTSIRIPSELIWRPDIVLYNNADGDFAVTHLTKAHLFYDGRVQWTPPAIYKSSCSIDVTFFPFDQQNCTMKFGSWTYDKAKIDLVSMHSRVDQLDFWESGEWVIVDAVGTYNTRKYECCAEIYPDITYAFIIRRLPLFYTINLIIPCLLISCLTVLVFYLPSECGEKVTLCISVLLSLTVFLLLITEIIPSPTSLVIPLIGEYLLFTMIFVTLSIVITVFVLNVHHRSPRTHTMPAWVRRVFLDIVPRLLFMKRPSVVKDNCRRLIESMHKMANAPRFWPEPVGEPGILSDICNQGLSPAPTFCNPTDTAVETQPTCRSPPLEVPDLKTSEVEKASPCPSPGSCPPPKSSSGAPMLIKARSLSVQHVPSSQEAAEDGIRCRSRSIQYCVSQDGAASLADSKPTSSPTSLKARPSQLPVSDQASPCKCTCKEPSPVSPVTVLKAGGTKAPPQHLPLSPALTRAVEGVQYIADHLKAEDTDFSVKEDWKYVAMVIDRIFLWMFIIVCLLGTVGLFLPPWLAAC
Sequence of Neuronal acetylcholine receptor; alpha4/beta2 (P12390 whole entry): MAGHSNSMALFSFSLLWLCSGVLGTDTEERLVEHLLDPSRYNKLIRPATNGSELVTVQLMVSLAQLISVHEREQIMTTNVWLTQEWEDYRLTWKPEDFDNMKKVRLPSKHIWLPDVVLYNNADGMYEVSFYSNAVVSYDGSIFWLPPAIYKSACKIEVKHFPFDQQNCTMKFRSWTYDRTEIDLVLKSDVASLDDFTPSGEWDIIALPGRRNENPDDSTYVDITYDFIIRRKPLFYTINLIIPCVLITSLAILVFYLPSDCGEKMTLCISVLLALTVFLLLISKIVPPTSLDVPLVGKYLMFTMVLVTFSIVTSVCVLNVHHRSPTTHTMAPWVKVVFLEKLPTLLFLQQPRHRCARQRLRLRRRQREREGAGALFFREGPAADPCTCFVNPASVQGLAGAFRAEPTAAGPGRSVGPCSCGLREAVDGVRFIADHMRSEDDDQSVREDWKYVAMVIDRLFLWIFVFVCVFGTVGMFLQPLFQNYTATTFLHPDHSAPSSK

[10] = Displacement of [3H]methyllycaconitine from chimeric alpha-7nAChR D197A mutant/5HT3A receptor in tsA201 cells; type: cell-based, Homo sapiens; method in brief: as §1
[11] = Displacement of [3H]methyllycaconitine from chimeric alpha7nAChR K145A mutant/5HT3A receptor in tsA201 cells; type: cell-based, Homo sapiens; method in brief: as §1
[12] = target: T2, 5-hydroxytryptamine receptor 3A; test: Displacement of [3H]GR65630 from human 5HT3A receptor in HEK293 cells; type: cell-based
[13] = Displacement of [3H]methyllycaconitine from chimeric alpha7nAChR R79A mutant/5HT3A receptor R79A mutant in tsA201 cells; type: cell-based, Homo sapiens; method in brief: as §1
[14] = Displacement of [3H]methyllycaconitine from chimeric alpha-7nAChR Y168A mutant/5HT3A receptor in tsA201 cells; type: cell-based, Homo sapiens; method in brief: as §1
[15] = Displacement of [3H]methyllycaconitine from chimeric alpha-7nAChR S148A mutant /5HT3A receptor in tsA201 cells; type: cell-based, Homo sapiens; method in brief: as §1
[16] = Displacement of [3H]methyllycaconitine from chimeric alpha7nAChR Y195A mutant/5HT3A receptor in tsA201 cells; type: cell-based, Homo sapiens; method in brief: as §1
[17] = target: Neuronal acetylcholine receptor; alpha4/beta4 (Rattus norvegicus, UniProt P09483+P12392); test: Displacement of [3H]epibatidine from recombinant rat alpha-4-beta-4 nAChr in HEK293 cell line; type: cell-based
Sequence of Neuronal acetylcholine receptor; alpha4/beta4 (P09483 whole entry): as the sequence (P09483 whole entry) above
Sequence of Neuronal acetylcholine receptor; alpha4/beta4 (P12392 whole entry): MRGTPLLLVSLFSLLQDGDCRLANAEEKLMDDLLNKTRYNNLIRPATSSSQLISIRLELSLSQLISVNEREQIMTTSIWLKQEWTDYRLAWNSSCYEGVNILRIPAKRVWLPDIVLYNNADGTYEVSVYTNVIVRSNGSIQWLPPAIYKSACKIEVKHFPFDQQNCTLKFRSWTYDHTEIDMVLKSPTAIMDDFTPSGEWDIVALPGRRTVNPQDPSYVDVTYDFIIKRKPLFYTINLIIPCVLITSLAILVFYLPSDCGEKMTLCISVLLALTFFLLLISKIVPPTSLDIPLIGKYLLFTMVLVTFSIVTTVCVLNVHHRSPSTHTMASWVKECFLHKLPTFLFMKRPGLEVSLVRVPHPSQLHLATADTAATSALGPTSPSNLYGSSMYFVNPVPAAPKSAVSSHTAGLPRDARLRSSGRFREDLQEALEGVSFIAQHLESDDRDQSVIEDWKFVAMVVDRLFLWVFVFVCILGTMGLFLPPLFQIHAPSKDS

[18] = Displacement of [3H]methyllycaconitine from chimeric alpha-7nAChR S150A mutant/5HT3A receptor in tsA201 cells; type: cell-based, Homo sapiens; method in brief: as §1
[19] = target: T1, Neuronal acetylcholine receptor subunit alpha-7; test: Displacement of [3H]methyllycaconitine from human alpha-7 in tsA201 cells coexpressed with 5HT3A receptor; type: cell-based
Target sequence in this assay (P36544 whole entry): as the sequence (P36544 whole entry) above

[20] = target: T1, Neuronal acetylcholine receptor subunit alpha-7
Target sequence in this assay (P36544 whole entry): as above

[21] = Antagonist activity at human alpha7 nAChR W149Y mutant co-expressed with human Ric3 in tsA201 cells by FMP assay; type: functional, cell-based
[22] = Displacement of [3H]methyllycaconitine from chimeric alpha-7nAChR N107A mutant/5HT3A receptor in tsA201 cells; type: cell-based, Homo sapiens; method in brief: as §1
[23] = test system: tsA201; test: Displacement of [3H]methyllycaconitine from chimeric alpha-7nAChR W149A mutant/5HT3A receptor in tsA201 cells; type: cell-based; conditions: Homo sapiens; method in brief: as §1
[24] = Displacement of [3H]methyllycaconitine from chimeric alpha-7nAChR Y195F mutant/5HT3A receptor in tsA201 cells; type: cell-based, Homo sapiens; method in brief: as §1
[25] = Antagonist activity at human alpha7nAChR Y93A mutant co-expressed with human Ric3 in tsA201 cells by FMP assay; type: functional, cell-based
[26] = target: T3, Neuronal acetylcholine receptor; alpha3/beta4 (Rattus norvegicus, UniProt P04757+P12392); test: Displacement of [3H]epibatidine from recombinant rat alpha-3-beta-4 nAChr in HEK293 cell line; type: cell-based
T3 sequence (P04757 whole entry): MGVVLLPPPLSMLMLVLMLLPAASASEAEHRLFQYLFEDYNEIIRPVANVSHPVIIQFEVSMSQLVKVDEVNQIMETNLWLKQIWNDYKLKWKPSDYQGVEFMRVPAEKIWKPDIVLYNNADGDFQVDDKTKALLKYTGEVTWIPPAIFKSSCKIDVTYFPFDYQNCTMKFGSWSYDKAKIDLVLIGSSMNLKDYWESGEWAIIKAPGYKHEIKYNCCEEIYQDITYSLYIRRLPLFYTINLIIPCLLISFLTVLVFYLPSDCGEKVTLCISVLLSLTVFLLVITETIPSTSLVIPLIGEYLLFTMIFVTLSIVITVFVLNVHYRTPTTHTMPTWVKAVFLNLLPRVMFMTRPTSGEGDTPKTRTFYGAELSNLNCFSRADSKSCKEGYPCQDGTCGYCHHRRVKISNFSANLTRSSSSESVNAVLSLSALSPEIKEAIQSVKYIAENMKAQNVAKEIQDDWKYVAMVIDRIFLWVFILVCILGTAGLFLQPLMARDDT
T3 sequence (P12392 whole entry): as the sequence (P12392 whole entry) above

[27] = target: T3, Neuronal acetylcholine receptor; alpha3/beta4; test: Antagonist activity at rat alpha3beta4 nAChR expressed in HEK293 cells by FMP assay; type: functional, cell-based, Homo sapiens; conditions: read-out: IC50
[28] = Displacement of [3H]methyllycaconitine from chimeric alpha-7nAChR W55A mutant /5HT3A receptor in tsA201 cells; type: cell-based, Homo sapiens; method in brief: as §1
[29] = target: T1, Neuronal acetylcholine receptor subunit alpha-7; test: Displacement of [3H]methyllycaconitine from chimeric alpha7nAChR/5HT3A in tsA201 cells; type: cell-based
Target sequence in this assay (P36544 23-502 limits assumed): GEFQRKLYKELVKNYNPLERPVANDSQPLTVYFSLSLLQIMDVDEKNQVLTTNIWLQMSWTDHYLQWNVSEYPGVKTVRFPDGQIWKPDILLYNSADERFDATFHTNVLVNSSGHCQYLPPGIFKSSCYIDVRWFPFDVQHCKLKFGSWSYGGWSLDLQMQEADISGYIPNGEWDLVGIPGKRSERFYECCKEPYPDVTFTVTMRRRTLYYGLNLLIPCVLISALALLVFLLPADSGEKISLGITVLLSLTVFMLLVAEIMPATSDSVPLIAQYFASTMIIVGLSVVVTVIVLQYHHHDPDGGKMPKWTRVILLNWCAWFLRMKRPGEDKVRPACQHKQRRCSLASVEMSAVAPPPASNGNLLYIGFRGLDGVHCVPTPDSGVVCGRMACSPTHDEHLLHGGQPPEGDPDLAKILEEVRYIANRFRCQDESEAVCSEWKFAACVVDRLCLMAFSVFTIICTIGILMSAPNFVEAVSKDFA

[30] = Displacement of [3H]methyllycaconitine from chimeric alpha-7nAChR K145R mutant /5HT3A receptor in tsA201 cells; type: cell-based, Homo sapiens; method in brief: as §1
[31] = test system: tsA201; test: Displacement of [3H]methyllycaconitine from chimeric alpha-7nAChR Y93A mutant/5HT3A receptor in tsA201 cells; type: cell-based; conditions: Homo sapiens; method in brief: as §1
[32] = test system: tsA201; test: Displacement of [3H]methyllycaconitine from chimeric alpha-7nAChR W55A/Y195A mutant /5HT3A receptor in tsA201 cells; type: cell-based; conditions: Homo sapiens; method in brief: as §1
[33] = target: T4, Glycine receptor subunit alpha-1 (Homo sapiens, UniProt P23415); test: Antagonist activity at human glycine alpha-1 receptor in HEK293 cells by FMP assay; type: functional, cell-based
T4 sequence (P23415 whole entry): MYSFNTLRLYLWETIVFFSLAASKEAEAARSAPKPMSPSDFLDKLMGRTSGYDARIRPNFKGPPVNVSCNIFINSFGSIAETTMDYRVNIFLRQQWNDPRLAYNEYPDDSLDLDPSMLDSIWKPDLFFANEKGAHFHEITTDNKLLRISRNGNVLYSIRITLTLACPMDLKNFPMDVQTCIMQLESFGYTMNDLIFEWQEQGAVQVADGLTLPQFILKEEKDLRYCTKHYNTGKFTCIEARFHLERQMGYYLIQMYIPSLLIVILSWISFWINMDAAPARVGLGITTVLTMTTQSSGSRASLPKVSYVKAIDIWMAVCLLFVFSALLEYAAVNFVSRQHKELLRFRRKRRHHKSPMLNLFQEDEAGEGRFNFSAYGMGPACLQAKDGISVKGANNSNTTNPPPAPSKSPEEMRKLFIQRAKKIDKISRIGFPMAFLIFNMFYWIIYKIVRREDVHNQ

[34] = Displacement of [3H]methyllycaconitine from chimeric alpha7nAChR W55Y mutant/5HT3A receptor in tsA201 cells; type: cell-based, Homo sapiens; method in brief: as §1

C1=CC([N+]23CC[C@@H]4[C@@H]5[C@@H]6[C@@H](OCC=C(C2)[C@@H]6C[C@@H]43)N2c3ccccc3[C@@]34CC[N+]6(C7C=CCCC7)CC7=CCO[C@H]([C@@H]([C@H]23)[C@H]7C[C@@H]46)N5c2ccccc2)CCC1.[Br-].[Br-] (stereo partly drawn)
IC50 ([1]; read-out: IC50): 3000 nM | IC50 ([1]; read-out: pIC50 (converted)): 3020 nM | IC50 [2]: 4400 nM | IC50 ([3]; read-out: IC50): > 100000 nM | IC50 ([3]; read-out: pIC50 (converted)): > 100000 nM | Activity [4]: inactive | Ki ([5]; read-out: Ki): 590 nM | Ki ([5]; read-out: pKi (converted)): 631 nM | IC50 ([6]; read-out: IC50): 5300 nM | IC50 ([6]; read-out: pIC50 (converted)): 5130 nM | Activity [7]: inactive | IC50 ([8]; read-out: IC50): 3300 nM | IC50 ([8]; read-out: pIC50 (converted)): 3310 nM | pKi ([9]; hek293): < 4 | Ki ([9]; read-out: Ki): > 100000 nM | Ki [10]: 1500 nM | pKi [10]: 5.83 | Ki [11]: 320 nM | pKi [11]: 6.5 | Ki [12]: 2700 nM | Ki [13]: 1300 nM | pKi [13]: 5.89 | Ki [14]: 1100 nM | pKi [14]: 5.96 | Ki [15]: 400 nM | pKi [15]: 6.4 | Ki [16]: 4900 nM | pKi [16]: 5.31 | Ki [17]: > 100000 nM | pKi ([17]; hek293): < 4 | Ki [18]: 550 nM | pKi [18]: 6.26 | Ki ([19]; read-out: Ki): 720 nM | Ki ([19]; read-out: pKi (converted)): 794 nM | IC50 [20]: 3000 nM and 2950 nM | IC50 ([21]; read-out: IC50): 2900 nM | IC50 ([21]; read-out: pIC50 (converted)): 2880 nM | Ki [22]: 724 nM | pKi [22]: 6.14 | Activity [23]: inactive | Ki [24]: 1300 nM | pKi [24]: 5.89 | IC50 ([25]; read-out: IC50): 3700 nM | IC50 ([25]; read-out: pIC50 (converted)): 3720 nM | Ki [26]: 30000 nM | IC50 [27]: 30000 nM | Ki [28]: 1200 nM | pKi [28]: 5.93 | Ki [29]: 840 nM | pKi [29]: 6.07 | Ki [30]: 660 nM | pKi [30]: 6.18 | Activity [31]: inactive | Activity [32]: inactive | IC50 [33]: > 100000 nM | pIC50 ([33]; hek293): < 4 | Ki [34]: 560 nM | pKi [34]: 6.25
